Columns and labels:
Format in all cases: functional
MDA-MB-231 = assay: Growth inhibition of human MDA-MB-231 cells incubated for 48 hrs by sulforhodamine B assay; conditions: MDA-MB-231, 48 h
Method in brief: (§1)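 NCI-60 five-dose screen at 0.01, 0.1, 1, 10 and 100 µM, 48 h incubation, sulforhodamine B end point. GI50 (50% decrease in net growth), TGI (total growth inhibition) and LC50 (net 50% loss of initial cells) taken from log concentration versus % growth inhibition curves.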

T47D = assay: Growth inhibition of human T47D cells incubated for 48 hrs by sulforhodamine B assay; conditions: for CC50: read-out: LC50 (the source's name)
Method in brief: (§2)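 NCI 60 human tumour cell line panel, five-dose study at 0.01, 0.1, 1, 10 and 100 µM, 48 h incubation. Sulforhodamine B protein-binding dye end point. GI50 (50% decrease in net cell growth), TGI (total growth inhibition) and LC50 (net 50% loss of initial cells) read from log concentration versus % growth inhibition curves.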

SK-MEL-5 = assay: Growth inhibition of human SK-MEL-5 cells incubated for 48 hrs by sulforhodamine B assay; conditions: SK-MEL-5, 48 h; for CC50: read-out: LC50 (the source's name); method in brief: as §2
RXF 393 = assay: Growth inhibition of human RXF393 cells incubated for 48 hrs by sulforhodamine B assay; conditions: RXF 393, 48 h; for CC50: read-out: LC50 (the source's name); method in brief: as §2
RPMI-8226 = assay: Growth inhibition of human RPMI8226 cells incubated for 48 hrs by sulforhodamine B assay; conditions: RPMI-8226, 48 h; for CC50: read-out: LC50 (the source's name); method in brief: as §2
SF-539 [1] = assay: Anticancer activity against human SF539 cells assessed as cell growth at 10 uM after 48 hrs by sulforhodamine B assay relative to control; conditions: SF-539, 48 h, read-out: Activity
Method in brief: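 Single-dose NCI-60 panel screen: compound added at 10 µM and the culture incubated 48 h. The end point was read by protein staining with sulforhodamine B. The value is percent growth of treated cells relative to untreated control cells, reported as a mean graph across the panel.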

CCRF-CEM = assay: Growth inhibition of human CCRF-CEM cells incubated for 48 hrs by sulforhodamine B assay; conditions: for CC50: read-out: LC50 (the source's name); method in brief: as §1
BT-549 = assay: Growth inhibition of human BT549 cells incubated for 48 hrs by sulforhodamine B assay; conditions: BT-549, 48 h; for CC50: read-out: LC50 (the source's name); method in brief: as §1
K562 = assay: Growth inhibition of human K562 cells incubated for 48 hrs by sulforhodamine B assay; conditions: K562, 48 h; for CC50: read-out: LC50 (the source's name); method in brief: as §1
SW-620 = assay: Growth inhibition of human SW620 cells incubated for 48 hrs by sulforhodamine B assay; conditions: SW-620, 48 h; for CC50: read-out: LC50 (the source's name); method in brief: as §2
HL-60(TB) = assay: Growth inhibition of human HL-60(TB) cells incubated for 48 hrs by sulforhodamine B assay; conditions: HL-60, 48 h; for CC50: read-out: LC50 (the source's name)
Method in brief: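 NCI-60 five-dose screen at 0.01, 0.1, 1, 10 and 100 µM for 48 h, sulforhodamine B read-out. GI50 taken from log concentration versus % growth inhibition curves as the concentration giving 50% decrease in net cell growth.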

M14 = assay: Growth inhibition of human M14 cells incubated for 48 hrs by sulforhodamine B assay; conditions: M14, 48 h; for CC50: read-out: LC50 (the source's name); method in brief: as §1
PC-3 = assay: Growth inhibition of human PC3 cells incubated for 48 hrs by sulforhodamine B assay; conditions: PC-3, 48 h; for CC50: read-out: LC50 (the source's name); method in brief: as §1
SNB-19 = assay: Growth inhibition of human SNB19 cells incubated for 48 hrs by sulforhodamine B assay; conditions: SNB-19, 48 h; for CC50: read-out: LC50 (the source's name); method in brief: as §2
UACC-62 = assay: Growth inhibition of human UACC62 cells incubated for 48 hrs by sulforhodamine B assay; conditions: UACC-62, 48 h; for CC50: read-out: LC50 (the source's name); method in brief: as §2
HCT-116 = assay: Growth inhibition of human HCT116 cells incubated for 48 hrs by sulforhodamine B assay; conditions: HCT-116, 48 h; for CC50: read-out: LC50 (the source's name); method in brief: as §1
HCT-15 = assay: Growth inhibition of human HCT15 cells incubated for 48 hrs by sulforhodamine B assay; conditions: HCT-15, 48 h; for CC50: read-out: LC50 (the source's name); method in brief: as §1
KM12 = assay: Growth inhibition of human KM12 cells incubated for 48 hrs by sulforhodamine B assay; conditions: KM12, 48 h; for CC50: read-out: LC50 (the source's name); method in brief: as §1
EKVX = assay: Growth inhibition of human EKVX cells incubated for 48 hrs by sulforhodamine B assay; conditions: for CC50: read-out: LC50 (the source's name); method in brief: as §1
CAKI-1 = assay: Growth inhibition of human Caki1 cells incubated for 48 hrs by sulforhodamine B assay; conditions: CAKI-1, 48 h; for CC50: read-out: LC50 (the source's name); method in brief: as §1
A498 = assay: Growth inhibition of human A498 cells incubated for 48 hrs by sulforhodamine B assay; conditions: A498, 48 h; method in brief: as §1
HCC 2998 = assay: Growth inhibition of human HCC2998 cells incubated for 48 hrs by sulforhodamine B assay; conditions: HCC 2998, 48 h; for CC50: read-out: LC50 (the source's name); method in brief: as §1
DU-145 = assay: Growth inhibition of human DU145 cells incubated for 48 hrs by sulforhodamine B assay; conditions: DU-145, 48 h; for CC50: read-out: LC50 (the source's name); method in brief: as §1
SK-MEL-2 = assay: Growth inhibition of human SK-MEL-2 cells incubated for 48 hrs by sulforhodamine B assay; conditions: SK-MEL-2, 48 h; for CC50: read-out: LC50 (the source's name); method in brief: as §2
SF-539 [2] = assay: Growth inhibition of human SF539 cells incubated for 48 hrs by sulforhodamine B assay; conditions: SF-539, 48 h; for CC50: read-out: LC50 (the source's name); method in brief: as §2
MCF7 = assay: Growth inhibition of human MCF7 cells incubated for 48 hrs by sulforhodamine B assay; conditions: MCF7, 48 h; for CC50: read-out: LC50 (the source's name); method in brief: as §1
ACHN = assay: Growth inhibition of human ACHN cells incubated for 48 hrs by sulforhodamine B assay; conditions: for CC50: read-out: LC50 (the source's name); method in brief: as §1

## C=C1CC[C@@H]2[C@](C)(COC(C)=O)[C@H](OC(C)=O)CC[C@@]2(C)[C@H]1CC(Nc1ccc(S(=O)(=O)Nc2ncccn2)cc1)C1=CCOC1=O (stereo partly drawn)
MDA-MB-231
  GI50: 1.95 µM
  LC50 (concentration giving net 50% loss of initial cells): 7.91 µM
  TGI: 3.93 µM
T47D
  GI50: 2 µM
  TGI: 5.46 µM
  CC50: > 100 µM
SK-MEL-5
  GI50: 1.9 µM
  TGI: 3.85 µM
  CC50: 7.81 µM
RXF 393
  GI50: 1.95 µM
  TGI: 3.58 µM
  CC50: 6.6 µM
RPMI-8226
  GI50: 0.54 µM
  TGI: 3.12 µM
  CC50: > 100 µM
SF-539 [1]
  growth at 10 µM: -69%
CCRF-CEM
  GI50: 0.73 µM
  TGI: 3.41 µM
  CC50: > 100 µM
BT-549
  GI50: 1.64 µM
  TGI: 3.39 µM
  CC50: 7.04 µM
K562
  GI50: 1.73 µM
  TGI: 11.7 µM
  CC50: > 100 µM
SW-620
  GI50: 0.86 µM
  TGI: 2.25 µM
  CC50: 5.36 µM
HL-60(TB)
  GI50: 1.3 µM
  TGI: 3.64 µM
  CC50: > 100 µM
M14
  GI50: 1.44 µM
  TGI: 3.98 µM
  CC50: 15.9 µM
PC-3
  GI50: 2.11 µM
  TGI: 5.07 µM
  CC50: 17.5 µM
SNB-19
  GI50: 1.63 µM
  TGI: 3.76 µM
  CC50: 8.65 µM
UACC-62
  GI50: 1.11 µM
  TGI: 2.56 µM
  CC50: 5.91 µM
HCT-116
  GI50: 0.87 µM
  TGI: 2.49 µM
  CC50: 6.51 µM
HCT-15
  GI50: 1.21 µM
  TGI: 3.32 µM
  CC50: 9.15 µM
KM12
  GI50: 2.33 µM
  TGI: 5.54 µM
  CC50: 17.8 µM
EKVX
  GI50: 8.18 µM
  TGI: 20.6 µM
  CC50: 45.6 µM
CAKI-1
  GI50: 1.74 µM
  TGI: 4.04 µM
  CC50: 9.39 µM
A498
  GI50: 12.3 µM
  LC50 (concentration giving net 50% loss of initial cells): 49.9 µM
  TGI: 24.7 µM
HCC 2998
  GI50: 2.1 µM
  TGI: 3.81 µM
  CC50: 6.9 µM
DU-145
  GI50: 1.62 µM
  TGI: 3.07 µM
  CC50: 5.83 µM
SK-MEL-2
  GI50: 2.36 µM
  TGI: 7.2 µM
  CC50: 30.4 µM
SF-539 [2]
  GI50: 1.5 µM
  TGI: 2.94 µM
  CC50: 5.78 µM
MCF7
  GI50: 1.07 µM
  TGI: 4.54 µM
  CC50: > 100 µM
ACHN
  GI50: 1.72 µM
  TGI: 3.27 µM
  CC50: 6.2 µM

## C=C1CC[C@@H]2[C@](C)(COC(C)=O)[C@H](OC(C)=O)CC[C@@]2(C)[C@H]1CC(Nc1ccc(S(=O)(=O)Nc2nccc(C)n2)cc1)C1=CCOC1=O (stereo partly drawn)
MDA-MB-231
  GI50: 3.62 µM
  LC50 (concentration giving net 50% loss of initial cells): 40.5 µM
  TGI: 10.2 µM
T47D
  GI50: 2.77 µM
  TGI: 8.33 µM
  CC50: > 100 µM
SK-MEL-5
  GI50: 3.79 µM
  TGI: 14 µM
  CC50: 41.2 µM
RXF 393
  GI50: 2.33 µM
  TGI: 4.18 µM
  CC50: 7.49 µM
RPMI-8226
  GI50: 1.95 µM
  TGI: 6.84 µM
  CC50: > 100 µM
SF-539 [1]
  growth at 10 µM: -62.7%
CCRF-CEM
  GI50: 0.0073 µM
  TGI: 3.09 µM
  CC50: > 100 µM
BT-549
  GI50: 2.3 µM
  TGI: 5.61 µM
  CC50: 18.7 µM
K562
  GI50: 2.97 µM
  TGI: 21.7 µM
  CC50: > 100 µM
SW-620
  GI50: 1.6 µM
  TGI: 3.68 µM
  CC50: 8.48 µM
HL-60(TB)
  GI50: 2.1 µM
  TGI: 5.63 µM
  CC50: > 100 µM
M14
  GI50: 2.81 µM
  TGI: 10.8 µM
  CC50: 72.6 µM
PC-3
  GI50: 4.46 µM
  TGI: 15.7 µM
  CC50: 43.3 µM
SNB-19
  GI50: 6.3 µM
  TGI: 20.7 µM
  CC50: 52.7 µM
UACC-62
  GI50: 2.38 µM
  TGI: 7.12 µM
  CC50: 30.3 µM
HCT-116
  GI50: 1.6 µM
  TGI: 3.56 µM
  CC50: 7.96 µM
HCT-15
  GI50: 1.79 µM
  TGI: 4.24 µM
  CC50: 10.2 µM
KM12
  GI50: 4.59 µM
  TGI: 16.4 µM
  CC50: 44.4 µM
EKVX
  GI50: 13.9 µM
  TGI: 27.1 µM
  CC50: 52.7 µM
CAKI-1
  GI50: 3.56 µM
  TGI: 12.5 µM
  CC50: 35.5 µM
A498
  GI50: 14.8 µM
  LC50 (concentration giving net 50% loss of initial cells): 54.4 µM
  TGI: 28.4 µM
HCC 2998
  GI50: 4.98 µM
  TGI: 17.9 µM
  CC50: 48.1 µM
DU-145
  GI50: 3.36 µM
  TGI: 11.8 µM
  CC50: 34.9 µM
SK-MEL-2
  GI50: 6.01 µM
  TGI: 20 µM
  CC50: 52.1 µM
SF-539 [2]
  GI50: 2.07 µM
  TGI: 4.73 µM
  CC50: 12.4 µM
MCF7
  GI50: 2.27 µM
  TGI: 12.5 µM
  CC50: > 100 µM
ACHN
  GI50: 3.64 µM
  TGI: 13 µM
  CC50: 38.4 µM

Reference: ChEMBL document CHEMBL4033712, “Synthesis and biological evaluation of new C-12(α/β)-(N-) sulfamoyl-phenylamino-14-deoxy-andrographolide derivatives as potent anti-cancer agents” (Bioorg Med Chem Lett, 2017)
